# Results from PMC9868778 (Planta Medica, 2022).
# Where “and” joins values, the source holds several entries; their conditions need not be identical. Identical values can stand only once. Like-named read-outs stand apart in the source and are kept apart here.
# Tests used:
# [1] = Perfusion system adherence test; format: in vitro ADME; details: % of initially analyzed concentration, 360 min, 5 µM in PM, n = 3
# Outline: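 No placenta in the chamber; only the maternal circuit was run, for 360 min. Test compound was dissolved directly in perfusion medium at a final 5 µM and run on its own. Quantified by U(H)PLC-MS/MS and expressed as % of the initial maternal concentration. Three independent experiments, mean ± SD.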
# [2] = Fraction unbound in placental homogenate; format: in vitro ADME, human; details: for fraction unbound at 240 min, 2 µM: human, placental homogenate (5-fold diluted in PBS)
# placental tissue [3] = test: Viability and functionality of placental tissue during ex vivo perfusion; set-up: species or system human
# Outline: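 Ex vivo perfusion of human placental cotyledons with 100 mL medium per circuit. Fetal circuit gassed with 95% N2/5% CO2, maternal with 95% air/5% CO2. […] Glucose and lactate were measured by blood gas analyser at the start and end of perfusion; β-hCG and leptin by ELISA. Values were normalized to perfusion time and cotyledon weight; Brown-Forsythe/Welch ANOVA with Dunnett's T3.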
# [4] = for transfer across the placental barrier (maternal to fetal circuit): 5 µM added to maternal circuit, 360 min perfusion; for time to steady-state concentration: 5 µM in maternal circuit; for F perfusate (% found): fetal perfusate after 360 min; for F perfusate (% found) / M perfusate (% found): % of initial amount; for M perfusate (% found): maternal perfusate after 360 min; for steady-state concentration, fetal side / steady-state concentration, maternal side: % of initially analyzed concentration in the maternal sample
# [5] = Stability of compounds in PBS, perfusion medium and placental homogenate; format: in vitro ADME, human; details: 360 min, 4 °C and 37 °C
# placental tissue [6] = test: Histopathological evaluation of perfused placental tissue; set-up: species or system human
# Outline: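 Human placental tissue after ex vivo perfusion: sections taken immediately afterwards from the perfused area, the non-perfused area and the transitional area. Fixed in 4% paraformaldehyde ≥24 h, paraffin-embedded, cut at 2–3 µm. Stained with H&E, plus a modified Gram stain (Braun-Brenn) to check for bacterial contamination. Scored for intravascular thrombi, cytotrophoblast vacuolization, hydropic villous changes and villous endothelium viability, compared against non-perfused tissue.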
# 5-HT 1A receptors = details: expressed in human CHO cell membranes ref 22; cited from earlier work
# serotonin transporter = details: expressed in murine S6 cells ref 23; cited from earlier work
# [7] = test system: noradrenaline transporter; details: expressed in murine N1 cells ref 23; cited from earlier work
# [8] = during 360 min, control perfusions
# [9] = 5 µM, compared with antipyrine control perfusions
# [10] = perfused tissue, individual experiments 1-4
# [11] = perfused tissue, individual experiments 1-4, listed as Protopine
Compound,adherence to perfusion equipment (compound lost) [1],"fraction unbound at 240 min, 2 µM [2]",transfer across the placental barrier (maternal to fetal circuit) [4],time to steady-state concentration [4],F perfusate (% found) [4],M perfusate (% found) [4],"effect on placental viability and metabolic activity (glucose consumption, lactate production) (placental tissue [3]; [9])","steady-state concentration, fetal side [4]","steady-state concentration, maternal side [4]",also measured
Cc1cc(=O)n(-c2ccccc2)n1C [antipyrine],7.4 ± 4.7%,1,readily crossed the placental barrier,approximately 120 min,19.8%,22.0%,–,–,–,leptin production (placental tissue [3]; control perfusions): 334.8 pg/g/min; β-hCG production (placental tissue [3]; control perfusions): 95.7 mU/g/min; lactate production (placental tissue [3]; [8]): 0.27 µmol/g/min; total glucose consumption (placental tissue [3]; [8]): 0.39 µmol/g/min; time to equilibrium between maternal and fetal circuits ([4]; connectivity control in perfusions with protopine): 120 to 240 min
protopine,20.4% and 20.4 ± 9.5%,–,rapidly transferred from the maternal to the fetal circuit,–,14.0%,23.1%,did not impair placental viability and metabolic activity,~20%,approximately 27%,"Fraction unbound (fu,hom) ([2]; placental homogenate vs PBS, 2 µM, 240 min, 37 °C, 3 donors): 0.48 ± 0.04; stability in PM [5]: slightly less stable; effect on β-hCG and leptin production (placental tissue [3]; [9]): did not inhibit; effect on placental viability and metabolic activity (glucose consumption, lactate production) (placental tissue [3]; 5 µM, compared with antipyrine control perfusions, listed as Protopine): did not affect placental viability or functionality; damage of placental tissue (endothelium, vascular rupture, thrombi, trophoblast vacuolization) (placental tissue [6]; overall assessment): did not cause apparent damage of placental tissue; Thrombi in vessels of stem villi (placental tissue [6]; [10]): 0%; Thrombi in villous vessels (placental tissue [6]; [10]): 5%; Thrombi in villous vessels (placental tissue [6]; [11]): 1% and 0%; Vacuolated trophoblast in villi (placental tissue [6]; [11]): 0% and 20% and 1% (2×); transfer across the placental barrier (maternal to fetal circuit) ([4]; listed as Protopine): transferred from the maternal to the fetal circuit; fetal-maternal concentration ratio (FM ratio) ([4]; after 360 min, antipyrine from control perfusions): 0.75; Final recovery (% found) ([4]; sum of fetal and maternal perfusates, sampling and system adherence, 360 min): 71.4 ± 8.6%; ligand at 5-HT 1A receptors (5-HT 1A receptors): ligand at 5-HT 1A receptors; inhibition of serotonin transporter (serotonin transporter): inhibitor; inhibition of noradrenaline transporter [7]: inhibitor"
CN(C)CCCC1(c2ccc(F)cc2)OCc2cc(C#N)ccc21 (stereo not drawn) [citalopram],48.4% and 48.4 ± 12.9%,0.21 ± 0.01,crossed the human placental barrier,approximately 60 min,6.4%,11.4%,did not impair placental viability and metabolic activity,11%,22%,–
CN1C(=O)CN=C(c2ccccc2)c2cc(Cl)ccc21 [diazepam],54.8% and 54.8 ± 12.7%,–,crossed the human placental barrier,approximately 45 min,–,7.9%,did not impair placental viability and metabolic activity,–,–,"steady-state concentration (side not specified) ([4]; % of initially analyzed concentration, slow decrease until 360 min): 24%"
